The values below come from ChEMBL document CHEMBL3393023, “Benzimidazole-containing HCV NS5A inhibitors: effect of 4-substituted pyrrolidines in balancing genotype 1a and 1b potency” (Bioorg Med Chem Lett, 2015).

Molecules are shown by their SMILES. Some results are limits rather than exact numbers.

Data set [1] can be described thus: Cytotoxicity against human Huh7ET cells by [3H]-thymidine incorporation assay. It counts as cell-based. The following applies: Huh7ET cells (Huh-7). The method, boiled down: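 Huh-7 ET cells were exposed to 12 test-compound concentrations, each in duplicate. Viability was read by [3H]-thymidine incorporation and CC50 was derived from the curve. A run was accepted only when the positive-control CC50 fell within 40% of its mean value.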
On the technique in general: Incorporation of labelled thymidine or its analogues reports DNA synthesis.

In data set [2] the test system is Hepatitis C virus. As to the kind of experiment: Antiviral activity against Hepatitis C virus genotype 1a infected in W11.8 cells assessed as decrease in NS5A expression in replicon cell after 4 days by luminescence based ELISA. In kind it is functional, Hepacivirus hominis. The following applies: subtype 1a, W11.8, 96 h.
In data set [3] the test system is Hepatitis C virus. As to the kind of experiment: Antiviral activity against Hepatitis C virus genotype 1b infected in human Huh-5.2 cells assessed as decrease in HCV replicon RNA replication after 4 days by luciferase assay. The note with it: Huh-5-2, 96 h. It counts as functional, cell-based, Hepacivirus hominis.

Consider `COC(=O)N[C@H](C(=O)N1CCC[C@H]1c1nc2ccc(-c3ccc(-c4ccc5nc([C@@H]6CCCN6C(=O)[C@@H](NC(=O)OC)C(C)C)[nH]c5c4)s3)cc2[nH]1)C(C)C`, for which the CC50 in data set [1] worked out at 6000 nM. The EC50 in the data set with Hepatitis C virus [2] was found to be 0.94 nM; in the data set with Hepatitis C virus [3] it was 0.01 nM.
In data set [1], `COC(=O)N[C@H](C(=O)N1CCC[C@H]1c1nc2ccc(-c3ccc(-c4ccc5nc([C@@H]6CCCN6C(=O)[C@@H](NC(=O)OC)C(C)C)[nH]c5c4)cc3)cc2[nH]1)C(C)C` gave a CC50 of 6000 nM. In addition, the EC50 was 0.55 nM in the data set with Hepatitis C virus [2] and 0.012 nM in the data set with Hepatitis C virus [3].
`COC(=O)N[C@H](C(=O)N1CCC[C@H]1c1ncc(-c2ccc(-c3ccc(-c4ccc5nc([C@@H]6CCCN6C(=O)[C@@H](NC(=O)OC)C(C)C)[nH]c5c4)cc3)cc2)[nH]1)C(C)C`: the figures for the EC50 with Hepatitis C virus [2] and in the data set with Hepatitis C virus [3] were 0.139 nM and 0.013 nM, respectively.
Consider `COC(=O)N[C@H](C(=O)N1CCC[C@H]1c1nc2ccc(-c3ccc4nc([C@@H]5CCCN5C(=O)[C@@H](NC(=O)OC)C(C)C)[nH]c4c3)cc2[nH]1)C(C)C`, for which the CC50 in data set [1] is over 20000 nM. Besides, the figures for the EC50 with Hepatitis C virus [2] and in the data set on Hepatitis C virus [3] were over 2000 nM and 26 nM, respectively.
In turn, `COC(=O)N[C@H](C(=O)N1CCC[C@H]1c1nc2ccc(C#Cc3ccc4nc([C@@H]5CCCN5C(=O)[C@@H](NC(=O)OC)C(C)C)[nH]c4c3)cc2[nH]1)C(C)C` showed a CC50 in data set [1] of over 20000 nM. In addition, the EC50 with Hepatitis C virus [2] amounted to 28 nM; with Hepatitis C virus [3], 0.022 nM.
Molecule `COC(=O)N[C@H](C(=O)N1CCC[C@H]1c1nc2ccc(C#CC#Cc3ccc4nc([C@@H]5CCCN5C(=O)[C@@H](NC(=O)OC)C(C)C)[nH]c4c3)cc2[nH]1)C(C)C` had a CC50 in data set [1] of 13000 nM. Also, the EC50 in the data set with Hepatitis C virus [2] was found to be 18 nM; in the data set with Hepatitis C virus [3], 0.024 nM.
On to `COC(=O)N[C@H](C(=O)N1CCC[C@H]1c1nc2cc(CCc3ccc4[nH]c([C@@H]5CCCN5C(=O)[C@@H](NC(=O)OC)C(C)C)nc4c3)ccc2[nH]1)C(C)C`, for which the CC50 in data set [1] is over 20000 nM. The EC50 in the data set on Hepatitis C virus [2] came out at 688 nM; with Hepatitis C virus [3] it was 0.076 nM.
In the case of `COC(=O)N[C@H](C(=O)N1CCC[C@H]1c1nc2cc(-c3cccc(-c4ccc5[nH]c([C@@H]6CCCN6C(=O)[C@@H](NC(=O)OC)C(C)C)nc5c4)c3)ccc2[nH]1)C(C)C`, the CC50 in data set [1] was determined as 6000 nM. The EC50 was found to be 378 nM in the data set on Hepatitis C virus [2] and 20 nM with Hepatitis C virus [3].
The matching figures for `COC(=O)N[C@H](C(=O)N1CCC[C@H]1c1nc2cc(-c3ccc(-c4ccc5[nH]c([C@@H]6CCCN6C(=O)[C@@H](NC(=O)OC)C(C)C)nc5c4)c(C)c3)ccc2[nH]1)C(C)C`: 3000 nM, 0.84 nM and 0.006 nM.
In turn, `COC(=O)N[C@H](C(=O)N1CCC[C@H]1c1nc2cc(-c3ccc(-c4ccc5nc([C@@H]6CCCN6C(=O)[C@@H](NC(=O)OC)C(C)C)[nH]c5c4)cc3OC)ccc2[nH]1)C(C)C` registered a CC50 in data set [1] of 6000 nM. For the same molecule, the EC50 in the data set with Hepatitis C virus [2] came to 0.36 nM; in the data set with Hepatitis C virus [3] it was 0.013 nM.
The matching figures for `COC(=O)N[C@H](C(=O)N1CCC[C@H]1c1nc2cc(-c3ccc(-c4ccc5[nH]c([C@@H]6CCCN6C(=O)[C@@H](NC(=O)OC)C(C)C)nc5c4)c(F)c3)ccc2[nH]1)C(C)C`: 6000 nM, 0.84 nM and 0.012 nM.
As for `COC(=O)N[C@H](C(=O)N1CCC[C@H]1c1nc2cc(-c3cc(C)c(-c4ccc5[nH]c([C@@H]6CCCN6C(=O)[C@@H](NC(=O)OC)C(C)C)nc5c4)cc3C)ccc2[nH]1)C(C)C`, in data set [1], the CC50 was found to be 5000 nM. For the same molecule, the EC50 in the data set on Hepatitis C virus [2] is 0.9 nM; in the data set on Hepatitis C virus [3], 0.006 nM.
`COC(=O)N[C@H](C(=O)N1CCC[C@H]1c1nc2cc(-c3ccc(-c4ccc5[nH]c([C@@H]6CCCN6C(=O)[C@@H](NC(=O)OC)C(C)C)nc5c4)c(C)c3C)ccc2[nH]1)C(C)C` showed a 50% cytotoxic concentration (CC50) in data set [1] of 7000 nM. In addition, the EC50 with Hepatitis C virus [2] stood at 2.9 nM; in the data set with Hepatitis C virus [3], 0.01 nM.
The corresponding values for `COC(=O)N[C@H](C(=O)N1C[C@@H](F)C[C@H]1c1nc2cc(-c3ccc(-c4ccc5[nH]c([C@@H]6C[C@H](F)CN6C(=O)[C@@H](NC(=O)OC)C(C)C)nc5c4)cc3)ccc2[nH]1)C(C)C` are 11000 nM, 4.9 nM and 0.082 nM.
In data set [1], `COC(=O)N[C@H](C(=O)N1C[C@H](F)C[C@H]1c1nc2cc(-c3ccc(-c4ccc5[nH]c([C@@H]6C[C@@H](F)CN6C(=O)[C@@H](NC(=O)OC)C(C)C)nc5c4)cc3)ccc2[nH]1)C(C)C` gave a CC50 of 14000 nM. Moreover, the values for the EC50 with Hepatitis C virus [2] and in the data set on Hepatitis C virus [3] were 1.1 nM and 0.018 nM, respectively.
For `COC(=O)N[C@H](C(=O)N1CC(F)(F)C[C@H]1c1nc2cc(-c3ccc(-c4ccc5[nH]c([C@@H]6CC(F)(F)CN6C(=O)[C@@H](NC(=O)OC)C(C)C)nc5c4)cc3)ccc2[nH]1)C(C)C`, half-maximal cytotoxicity in data set [1] (CC50) was put at 13000 nM. Also, the EC50 in the data set with Hepatitis C virus [2] worked out at 0.5 nM; in the data set with Hepatitis C virus [3] it was 0.004 nM.
The corresponding values for `COC(=O)N[C@H](C(=O)N1C[C@H](O)C[C@H]1c1nc2cc(-c3ccc(-c4ccc5[nH]c([C@@H]6C[C@@H](O)CN6C(=O)[C@@H](NC(=O)OC)C(C)C)nc5c4)cc3)ccc2[nH]1)C(C)C` are over 20000 nM, 15 nM and 0.1 nM.
As for `COC(=O)N[C@H](C(=O)N1C[C@H](OC)C[C@H]1c1nc2cc(-c3ccc(-c4ccc5[nH]c([C@@H]6C[C@@H](OC)CN6C(=O)[C@@H](NC(=O)OC)C(C)C)nc5c4)cc3)ccc2[nH]1)C(C)C`, the CC50 in data set [1] stood at 6000 nM. In addition, the EC50 in the data set with Hepatitis C virus [2] amounted to 1.22 nM; in the data set with Hepatitis C virus [3], 0.034 nM.
Regarding `COC(=O)N[C@H](C(=O)N1C[C@@H](OC)C[C@H]1c1nc2cc(-c3ccc(-c4ccc5[nH]c([C@@H]6C[C@H](OC)CN6C(=O)[C@@H](NC(=O)OC)C(C)C)nc5c4)cc3)ccc2[nH]1)C(C)C`, the CC50 in data set [1] was over 20000 nM. The EC50 with Hepatitis C virus [2] was 0.053 nM; in the data set with Hepatitis C virus [3], 0.031 nM.
The molecule `COC(=O)N[C@H](C(=O)N1C[C@H](C)C[C@H]1c1nc2cc(-c3ccc(-c4ccc5[nH]c([C@@H]6C[C@@H](C)CN6C(=O)[C@@H](NC(=O)OC)C(C)C)nc5c4)cc3)ccc2[nH]1)C(C)C` gave a CC50 in data set [1] of 14000 nM. Moreover, the EC50 in the data set on Hepatitis C virus [2] was 0.028 nM; in the data set with Hepatitis C virus [3], 0.007 nM.
In turn, `COC(=O)N[C@H](C(=O)N1C[C@@H](C)C[C@H]1c1nc2cc(-c3ccc(-c4ccc5[nH]c([C@@H]6C[C@H](C)CN6C(=O)[C@@H](NC(=O)OC)C(C)C)nc5c4)cc3)ccc2[nH]1)C(C)C` showed a CC50 in data set [1] of over 20000 nM. Besides, the EC50 with Hepatitis C virus [2] was found to be 0.026 nM; with Hepatitis C virus [3], 0.037 nM.
In data set [1], `COC(=O)N[C@H](C(=O)N1C[C@@H](C(F)(F)F)C[C@H]1c1nc2cc(-c3ccc(-c4ccc5[nH]c([C@@H]6C[C@H](C(F)(F)F)CN6C(=O)[C@@H](NC(=O)OC)C(C)C)nc5c4)cc3)ccc2[nH]1)C(C)C` yielded a CC50 of 13000 nM. For the same molecule, the EC50 in the data set on Hepatitis C virus [2] came out at 0.03 nM; with Hepatitis C virus [3], 0.005 nM.
`CC[C@H]1C[C@@H](c2nc3cc(-c4ccc(-c5ccc6[nH]c([C@@H]7C[C@H](CC)CN7C(=O)[C@@H](NC(=O)OC)C(C)C)nc6c5)cc4)ccc3[nH]2)N(C(=O)[C@@H](NC(=O)OC)C(C)C)C1` had a CC50 in data set [1] of over 20000 nM. Further, the results for the EC50 in the data set with Hepatitis C virus [2] and with Hepatitis C virus [3] were 0.085 nM and 0.019 nM, respectively.
The matching figures for `COC(=O)N[C@H](C(=O)N1CC(C)(C)C[C@H]1c1nc2cc(-c3ccc(-c4ccc5[nH]c([C@@H]6CC(C)(C)CN6C(=O)[C@@H](NC(=O)OC)C(C)C)nc5c4)cc3)ccc2[nH]1)C(C)C`: over 20000 nM, 0.03 nM and 0.011 nM.
With `COC(=O)N[C@H](C(=O)N1C[C@@H](C)C[C@H]1c1nc2cc(C#CC#Cc3ccc4[nH]c([C@@H]5C[C@H](C)CN5C(=O)[C@@H](NC(=O)OC)C(C)C)nc4c3)ccc2[nH]1)C(C)C`, the values for the EC50 in the data set on Hepatitis C virus [2] and in the data set with Hepatitis C virus [3] were 0.018 nM and 0.024 nM, respectively.

As a reminder, the CC50 is the concentration that lowers cell viability or growth by half. A lower CC50 goes with greater toxicity to the cells. What is called EC50 is the concentration giving half of the maximal effect.
